pIC50: −log10 of the molar value.
What was measured:
[1] = tested on: Trypanosoma cruzi; experiment: Antitrypanosomal activity against Trypanosoma cruzi infected in rat L6 cells; assay type: functional, organism-based
Method in brief: (§1)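 Protocol follows an earlier published method. Compounds were tested in duplicate over 0.2–300 μM.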

[2] = tested on: Leishmania donovani; experiment: Antileishmanial activity against Leishmania donovani infected in rat L6 cells; assay type: functional, organism-based; method in brief: as §1
[3] = Ratio of compound IC50 to podophyllotoxin IC50 for rat L6 cells; assay type: cell-based; settings: read-out: Ratio IC50
[4] = tested on: Plasmodium falciparum; experiment: Antiplasmodial activity against chloroquine and pyrimethamine-resistant Plasmodium falciparum K1 infected in rat L6 cells; assay type: functional, organism-based
Method in brief: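 P. falciparum K1 (chloroquine- and pyrimethamine-resistant) tested in vitro following an earlier-published method. Compounds were run in duplicate over 0.2–300 μM. Values are the mean of four determinations (two per experiment, two independent experiments).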

[5] = tested on: L6; experiment: Cytotoxicity against rat L6 cells; assay type: cell-based; method in brief: as §1
[6] = tested on: Trypanosoma brucei rhodesiense; experiment: Antitrypanosomal activity against Trypanosoma brucei rhodesiense infected in rat L6 cells; assay type: functional, organism-based; method in brief: as §1
[7] = Selectivity index, ratio of IC50 for rat L6 cells to IC50 for Trypanosoma cruzi infected in rat L6 cells; assay type: toxicity, cell-based; settings: read-out: Ratio IC50
Method in brief: (§2)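 SI = IC50 in rat L6 cells / IC50 against the parasite (T. cruzi or P. falciparum K1). Both IC50s came from duplicate in vitro runs over 0.2–300 μM following an earlier-published method, each averaged from four determinations across two independent experiments.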

[8] = Selectivity index, ratio of IC50 for rat L6 cells to IC50 for chloroquine and pyrimethamine-resistant Plasmodium falciparum K1 infected in rat L6 cells; assay type: toxicity, cell-based; settings: read-out: Ratio IC50; method in brief: as §2
[9] = tested on: Trypanosoma cruzi; experiment: Ratio of compound IC50 to benznidazole IC50 for Trypanosoma cruzi infected in rat L6 cells; assay type: functional

| SMILES | pIC50 [1] | pIC50 [2] | selectivity ratio [3] | pIC50 [4] | pIC50 [5] | pIC50 [6] | selectivity ratio [7] | selectivity ratio [8] | Ratio IC50 [9] |
| --- | --- | --- | --- | --- | --- | --- | --- | --- | --- |
| CC1CCc2ccccc2N1S(=O)(=O)c1cccc([N+](=O)[O-])c1 (stereo unspecified) | 4.50 | 4.60 | 590 | 4.99 | 3.73 | 4.48 | 5.85 | 18.1 | – |
| CC1CCc2ccccc2N1 (stereo unspecified) | 3.72 | < 3.21 | – | < 4.47 | 3.60 | 4.06 | 1.32 | < 7.32 | – |
| CC1CCc2ccccc2N1S(=O)(=O)c1ccccc1 (stereo unspecified) | 4.67 | 3.76 | 590 | 4.88 | 4.15 | 4.28 | 3.29 | 5.28 | – |
| CC(=O)Nc1ccc(S(=O)(=O)N2c3ccccc3CCC2C)cc1 (stereo unspecified) | 4.67 | 4.30 | 590 | < 4.84 | 4.28 | 4.30 | 2.42 | < 3.58 | – |
| Cc1ccc(S(=O)(=O)N2c3ccccc3CCC2C)cc1 (stereo unspecified) | 4.78 | 4.65 | 590 | 4.96 | 5.31 | 4.36 | 0.29 | 0.44 | – |
| CC1CCc2ccccc2N1S(=O)(=O)c1ccc(F)cc1 (stereo unspecified) | 3.65 | 3.78 | 590 | 4.92 | 4.17 | 3.90 | 0.3 | 5.58 | – |
| CC1CCc2ccccc2N1S(=O)(=O)c1ccc(Cl)cc1 (stereo unspecified) | 4.80 | 4.72 | 590 | 5.07 | 4.69 | 4.36 | 1.28 | 2.43 | – |
| CC1CCc2ccccc2N1S(=O)(=O)c1ccc(Br)cc1 (stereo unspecified) | 4.86 | 4.67 | 590 | 5.18 | 5.13 | 4.40 | 0.53 | 1.1 | – |
| CC1CCc2ccccc2N1S(=O)(=O)c1ccc(N)cc1 (stereo unspecified) | 4.70 | 4.25 | 590 | < 4.78 | 4.45 | 4.43 | 1.78 | < 2.13 | – |
| CC1CCc2ccccc2N1S(=O)(=O)c1ccc([N+](=O)[O-])cc1 (stereo unspecified) | 4.94 | < 3.57 | 590 | 5.08 | 3.61 | 3.81 | 21.7 | 30 | 7 |
| COc1ccc(S(=O)(=O)N2c3ccccc3CCC2C)cc1 (stereo unspecified) | 4.80 | 4.57 | 590 | 4.93 | 5.22 | 4.36 | 0.37 | 0.5 | – |
| O=C(Cn1ccnc1[N+](=O)[O-])NCc1ccccc1 [BENZNIDAZOLE] | 5.81 | – | – | – | – | – | – | – | – |
| Nc1nc(N)nc(Nc2ccc([As]3SCC(CO)S3)cc2)n1 (stereo unspecified) [MELARSOPROL] | – | – | – | – | – | 8.10 | – | – | – |
| CCCCCCCCCCCCCCCCOP(=O)([O-])OCC[N+](C)(C)C [MILTEFOSINE] | – | 6.60 | – | – | – | – | – | – | – |
